Assay [1] has as its target RAC-alpha serine/threonine-protein kinase (Homo sapiens, UniProt P31749). Briefly: Inhibition of recombinant AKT1. The gist of the method: (§1)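 Purified recombinant kinase, 50 µL reaction. 1 µM [γ-33P]-ATP with substrate; compound added in 10% DMSO. Tested over several concentrations; IC50 in g/mL.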
Assay [2] has as its target T1, Receptor-type tyrosine-protein kinase FLT3 (Homo sapiens, UniProt P36888).
T1 sequence (P36888 whole entry): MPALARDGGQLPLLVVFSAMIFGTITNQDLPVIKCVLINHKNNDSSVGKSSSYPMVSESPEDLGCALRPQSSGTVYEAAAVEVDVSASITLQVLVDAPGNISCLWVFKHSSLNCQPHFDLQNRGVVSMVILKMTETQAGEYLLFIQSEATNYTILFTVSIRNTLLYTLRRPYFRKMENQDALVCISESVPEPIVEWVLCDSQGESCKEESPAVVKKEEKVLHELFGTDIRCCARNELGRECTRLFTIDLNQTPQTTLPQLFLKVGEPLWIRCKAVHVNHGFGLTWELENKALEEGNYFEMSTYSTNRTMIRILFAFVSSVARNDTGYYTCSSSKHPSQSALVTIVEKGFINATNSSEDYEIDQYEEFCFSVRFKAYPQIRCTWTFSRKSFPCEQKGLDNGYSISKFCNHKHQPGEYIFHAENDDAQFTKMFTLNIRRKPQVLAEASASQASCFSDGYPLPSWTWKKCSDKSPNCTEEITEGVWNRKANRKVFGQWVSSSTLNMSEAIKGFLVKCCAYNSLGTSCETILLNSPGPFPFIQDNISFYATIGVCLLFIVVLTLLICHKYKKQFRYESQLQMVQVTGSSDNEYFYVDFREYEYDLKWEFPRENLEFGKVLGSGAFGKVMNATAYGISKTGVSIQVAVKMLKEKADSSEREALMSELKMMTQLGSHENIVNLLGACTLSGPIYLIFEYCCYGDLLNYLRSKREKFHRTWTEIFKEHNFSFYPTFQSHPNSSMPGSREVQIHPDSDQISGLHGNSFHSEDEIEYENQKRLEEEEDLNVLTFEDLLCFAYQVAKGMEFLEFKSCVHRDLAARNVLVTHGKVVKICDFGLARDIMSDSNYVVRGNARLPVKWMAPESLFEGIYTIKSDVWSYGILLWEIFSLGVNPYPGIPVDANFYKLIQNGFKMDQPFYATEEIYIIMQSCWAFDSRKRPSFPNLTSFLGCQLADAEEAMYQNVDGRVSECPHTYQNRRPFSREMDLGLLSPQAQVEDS
Briefly: Inhibition of recombinant FLT3. The method in brief: as §1

Assay [3] has as its target Aurora kinase B (Homo sapiens, UniProt Q96GD4). Briefly: Inhibition of recombinant Aurora B. The gist of the method: as §1
Assay [4] has as its target Casein kinase II subunit alpha (Homo sapiens, UniProt P68400). Briefly: Inhibition of recombinant CK2alpha1. The gist of the method:
as §1

The target of assay [5] is Proto-oncogene tyrosine-protein kinase Src (Homo sapiens, UniProt P12931). Briefly: Inhibition of recombinant SRC. The gist of the method: as §1
Sequence of Proto-oncogene tyrosine-protein kinase Src (P12931 2-536 limits assumed): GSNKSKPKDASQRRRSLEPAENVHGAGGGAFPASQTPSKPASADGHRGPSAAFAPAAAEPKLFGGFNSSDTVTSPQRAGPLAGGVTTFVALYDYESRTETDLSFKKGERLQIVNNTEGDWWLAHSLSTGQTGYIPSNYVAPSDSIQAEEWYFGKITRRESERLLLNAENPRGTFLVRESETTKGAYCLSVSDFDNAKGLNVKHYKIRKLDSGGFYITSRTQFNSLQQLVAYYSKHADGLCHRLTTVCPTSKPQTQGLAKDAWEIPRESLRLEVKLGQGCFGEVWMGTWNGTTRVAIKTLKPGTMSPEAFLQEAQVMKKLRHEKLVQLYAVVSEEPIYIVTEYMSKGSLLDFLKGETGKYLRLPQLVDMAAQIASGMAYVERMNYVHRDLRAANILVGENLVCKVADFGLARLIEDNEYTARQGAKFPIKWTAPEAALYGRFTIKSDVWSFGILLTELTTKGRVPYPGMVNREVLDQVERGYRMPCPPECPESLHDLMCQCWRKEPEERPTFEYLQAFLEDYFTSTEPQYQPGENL
Assay [6] addresses Insulin-like growth factor 1 receptor (Homo sapiens, UniProt P08069). Briefly: Inhibition of recombinant IGF1R. The method in brief: as §1
Assay [7] addresses Angiopoietin-1 receptor (Homo sapiens, UniProt Q02763). Briefly: Inhibition of recombinant TIE2.
For assay [8], the target named is T2, Ephrin type-B receptor 4 (Homo sapiens, UniProt P54760).
T2 sequence (P54760 whole entry): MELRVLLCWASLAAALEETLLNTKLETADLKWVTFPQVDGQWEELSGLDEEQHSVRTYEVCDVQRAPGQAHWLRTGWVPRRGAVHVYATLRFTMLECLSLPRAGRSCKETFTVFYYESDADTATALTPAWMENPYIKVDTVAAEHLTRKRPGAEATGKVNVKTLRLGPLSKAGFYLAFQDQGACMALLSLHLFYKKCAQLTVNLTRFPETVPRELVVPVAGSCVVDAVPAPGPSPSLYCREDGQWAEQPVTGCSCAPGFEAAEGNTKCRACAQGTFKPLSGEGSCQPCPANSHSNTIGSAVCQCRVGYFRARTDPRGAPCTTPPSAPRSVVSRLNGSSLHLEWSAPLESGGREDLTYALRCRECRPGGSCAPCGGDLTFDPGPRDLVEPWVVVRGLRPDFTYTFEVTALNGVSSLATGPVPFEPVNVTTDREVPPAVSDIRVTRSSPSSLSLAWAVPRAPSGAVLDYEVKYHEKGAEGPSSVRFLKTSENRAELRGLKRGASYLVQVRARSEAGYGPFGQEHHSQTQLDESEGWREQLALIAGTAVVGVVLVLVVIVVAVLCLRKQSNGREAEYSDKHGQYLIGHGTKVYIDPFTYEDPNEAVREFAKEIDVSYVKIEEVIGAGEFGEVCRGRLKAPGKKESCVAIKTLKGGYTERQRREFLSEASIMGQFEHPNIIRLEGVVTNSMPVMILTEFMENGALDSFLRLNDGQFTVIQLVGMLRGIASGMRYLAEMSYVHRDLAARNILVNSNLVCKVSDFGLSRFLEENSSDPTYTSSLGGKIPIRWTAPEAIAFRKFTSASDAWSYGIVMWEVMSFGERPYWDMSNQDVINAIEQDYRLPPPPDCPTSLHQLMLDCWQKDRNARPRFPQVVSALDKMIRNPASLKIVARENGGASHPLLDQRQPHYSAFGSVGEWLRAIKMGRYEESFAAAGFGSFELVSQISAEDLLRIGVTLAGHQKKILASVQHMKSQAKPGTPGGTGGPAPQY
Briefly: Inhibition of recombinant EPHB4. The gist of the method: as §1

The target in assay [9] is Cyclin-dependent kinase 2 (Homo sapiens, UniProt P24941). Briefly: Inhibition of recombinant CDK2/CycA. The gist of the method:
as §1

Assay [10] deals with T3, NUAK family SNF1-like kinase 1 (Homo sapiens, UniProt O60285).
T3 sequence (O60285 whole entry): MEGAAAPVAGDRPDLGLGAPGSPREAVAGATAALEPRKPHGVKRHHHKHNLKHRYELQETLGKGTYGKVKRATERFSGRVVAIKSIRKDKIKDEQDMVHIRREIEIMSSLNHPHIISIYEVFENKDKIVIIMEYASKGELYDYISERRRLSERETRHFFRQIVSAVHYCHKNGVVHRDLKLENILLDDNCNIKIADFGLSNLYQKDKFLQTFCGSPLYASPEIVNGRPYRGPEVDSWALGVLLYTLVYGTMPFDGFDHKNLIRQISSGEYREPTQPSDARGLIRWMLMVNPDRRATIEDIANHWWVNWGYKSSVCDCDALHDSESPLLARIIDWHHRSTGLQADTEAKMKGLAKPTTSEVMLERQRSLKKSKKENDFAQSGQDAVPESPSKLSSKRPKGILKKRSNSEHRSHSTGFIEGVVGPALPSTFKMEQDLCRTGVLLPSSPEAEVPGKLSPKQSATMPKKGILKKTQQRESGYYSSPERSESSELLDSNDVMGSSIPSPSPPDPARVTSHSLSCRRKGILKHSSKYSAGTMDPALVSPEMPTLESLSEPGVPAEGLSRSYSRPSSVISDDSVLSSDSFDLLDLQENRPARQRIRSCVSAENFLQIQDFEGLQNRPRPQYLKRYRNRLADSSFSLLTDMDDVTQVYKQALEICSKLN
Briefly: Inhibition of recombinant ARK5.

Sequence of Insulin-like growth factor 1 receptor (P08069 31-736 limits assumed): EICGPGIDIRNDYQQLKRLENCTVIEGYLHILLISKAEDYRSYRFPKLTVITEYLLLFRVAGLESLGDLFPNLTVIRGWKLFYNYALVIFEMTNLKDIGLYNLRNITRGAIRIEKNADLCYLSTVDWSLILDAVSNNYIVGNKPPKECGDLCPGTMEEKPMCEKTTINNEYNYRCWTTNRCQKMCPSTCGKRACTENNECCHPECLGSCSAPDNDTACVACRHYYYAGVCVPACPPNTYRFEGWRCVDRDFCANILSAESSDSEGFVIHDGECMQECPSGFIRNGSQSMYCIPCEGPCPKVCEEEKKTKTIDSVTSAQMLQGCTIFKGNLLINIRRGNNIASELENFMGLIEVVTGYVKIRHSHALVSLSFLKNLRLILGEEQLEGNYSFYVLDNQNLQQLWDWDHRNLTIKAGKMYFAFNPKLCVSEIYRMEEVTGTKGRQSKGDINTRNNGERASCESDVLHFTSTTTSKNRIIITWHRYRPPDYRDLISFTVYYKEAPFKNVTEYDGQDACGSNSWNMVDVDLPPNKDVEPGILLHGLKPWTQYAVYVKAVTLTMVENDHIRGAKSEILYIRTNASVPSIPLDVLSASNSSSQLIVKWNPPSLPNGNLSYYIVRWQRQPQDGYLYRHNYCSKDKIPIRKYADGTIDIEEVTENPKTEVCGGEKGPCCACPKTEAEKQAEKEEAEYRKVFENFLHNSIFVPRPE
Sequence of Insulin-like growth factor 1 receptor (P08069 741-1367 limits assumed): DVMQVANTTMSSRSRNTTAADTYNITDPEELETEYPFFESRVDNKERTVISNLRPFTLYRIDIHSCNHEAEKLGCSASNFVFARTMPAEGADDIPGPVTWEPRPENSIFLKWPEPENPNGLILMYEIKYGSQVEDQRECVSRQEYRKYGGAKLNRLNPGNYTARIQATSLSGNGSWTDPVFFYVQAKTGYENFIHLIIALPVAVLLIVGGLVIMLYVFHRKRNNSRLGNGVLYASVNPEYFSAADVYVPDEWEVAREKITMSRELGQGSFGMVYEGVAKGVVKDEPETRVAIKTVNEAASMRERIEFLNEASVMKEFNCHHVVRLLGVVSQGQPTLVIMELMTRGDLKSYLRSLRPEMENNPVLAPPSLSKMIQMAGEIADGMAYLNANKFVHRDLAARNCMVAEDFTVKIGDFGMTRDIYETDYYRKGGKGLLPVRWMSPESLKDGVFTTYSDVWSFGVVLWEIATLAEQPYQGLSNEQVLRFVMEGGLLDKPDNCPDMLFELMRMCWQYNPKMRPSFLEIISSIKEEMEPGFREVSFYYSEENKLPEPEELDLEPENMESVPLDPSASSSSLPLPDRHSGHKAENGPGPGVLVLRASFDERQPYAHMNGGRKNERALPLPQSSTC
Sequence of Angiopoietin-1 receptor (Q02763 whole entry): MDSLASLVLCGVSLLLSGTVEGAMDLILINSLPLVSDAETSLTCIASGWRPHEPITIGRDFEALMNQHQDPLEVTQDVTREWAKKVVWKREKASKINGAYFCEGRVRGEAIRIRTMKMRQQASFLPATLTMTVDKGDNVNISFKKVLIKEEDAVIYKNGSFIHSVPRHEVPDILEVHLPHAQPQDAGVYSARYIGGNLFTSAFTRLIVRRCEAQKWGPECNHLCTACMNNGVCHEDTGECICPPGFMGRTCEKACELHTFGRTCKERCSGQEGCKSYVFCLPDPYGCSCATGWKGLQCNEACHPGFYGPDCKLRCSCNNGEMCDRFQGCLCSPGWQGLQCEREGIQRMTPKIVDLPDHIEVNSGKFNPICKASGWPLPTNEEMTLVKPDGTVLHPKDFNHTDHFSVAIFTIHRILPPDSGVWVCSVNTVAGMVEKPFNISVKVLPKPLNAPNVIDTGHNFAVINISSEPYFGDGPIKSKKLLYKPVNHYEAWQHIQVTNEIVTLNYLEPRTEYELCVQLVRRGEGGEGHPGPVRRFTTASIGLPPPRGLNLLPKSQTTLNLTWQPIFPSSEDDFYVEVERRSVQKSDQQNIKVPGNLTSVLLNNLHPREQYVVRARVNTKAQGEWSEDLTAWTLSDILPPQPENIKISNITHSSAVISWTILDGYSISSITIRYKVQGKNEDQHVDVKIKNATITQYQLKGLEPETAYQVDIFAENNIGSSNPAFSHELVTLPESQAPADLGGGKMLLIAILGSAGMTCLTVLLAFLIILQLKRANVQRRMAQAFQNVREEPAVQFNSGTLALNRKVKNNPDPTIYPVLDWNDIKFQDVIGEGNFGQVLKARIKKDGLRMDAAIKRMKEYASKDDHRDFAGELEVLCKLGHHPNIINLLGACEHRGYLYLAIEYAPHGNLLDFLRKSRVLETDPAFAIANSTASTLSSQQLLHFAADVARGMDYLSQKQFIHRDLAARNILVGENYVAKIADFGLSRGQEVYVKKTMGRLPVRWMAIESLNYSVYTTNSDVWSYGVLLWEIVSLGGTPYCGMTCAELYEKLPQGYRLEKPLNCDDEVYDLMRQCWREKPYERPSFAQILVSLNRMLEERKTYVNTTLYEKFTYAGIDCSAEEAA
Sequence of Casein kinase II subunit alpha (P68400 whole entry): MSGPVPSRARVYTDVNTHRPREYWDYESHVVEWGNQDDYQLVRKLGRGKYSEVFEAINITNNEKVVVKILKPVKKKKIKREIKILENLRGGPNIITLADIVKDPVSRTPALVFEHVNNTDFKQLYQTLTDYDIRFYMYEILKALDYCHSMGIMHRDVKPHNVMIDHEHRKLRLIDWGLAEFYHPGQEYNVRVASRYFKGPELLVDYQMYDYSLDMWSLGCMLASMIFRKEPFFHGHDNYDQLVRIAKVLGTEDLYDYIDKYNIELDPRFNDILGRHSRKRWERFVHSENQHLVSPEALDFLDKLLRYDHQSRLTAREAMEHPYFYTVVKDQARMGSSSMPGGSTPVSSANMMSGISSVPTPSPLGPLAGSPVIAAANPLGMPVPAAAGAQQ
Sequence of RAC-alpha serine/threonine-protein kinase (P31749 whole entry): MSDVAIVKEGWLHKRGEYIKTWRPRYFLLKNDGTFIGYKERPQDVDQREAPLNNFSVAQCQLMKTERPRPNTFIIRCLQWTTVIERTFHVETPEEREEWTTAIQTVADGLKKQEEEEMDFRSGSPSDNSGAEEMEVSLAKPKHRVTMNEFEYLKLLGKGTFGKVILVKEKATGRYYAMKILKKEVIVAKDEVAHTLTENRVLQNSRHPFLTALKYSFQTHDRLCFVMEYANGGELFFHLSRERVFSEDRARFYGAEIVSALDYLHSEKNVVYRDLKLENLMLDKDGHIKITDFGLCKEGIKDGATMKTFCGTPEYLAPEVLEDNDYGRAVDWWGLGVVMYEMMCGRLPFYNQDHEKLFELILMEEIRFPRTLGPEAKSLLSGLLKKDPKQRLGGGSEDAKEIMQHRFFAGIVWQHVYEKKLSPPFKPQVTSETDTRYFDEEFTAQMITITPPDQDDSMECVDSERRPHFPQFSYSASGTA
Sequence of Aurora kinase B (Q96GD4 whole entry): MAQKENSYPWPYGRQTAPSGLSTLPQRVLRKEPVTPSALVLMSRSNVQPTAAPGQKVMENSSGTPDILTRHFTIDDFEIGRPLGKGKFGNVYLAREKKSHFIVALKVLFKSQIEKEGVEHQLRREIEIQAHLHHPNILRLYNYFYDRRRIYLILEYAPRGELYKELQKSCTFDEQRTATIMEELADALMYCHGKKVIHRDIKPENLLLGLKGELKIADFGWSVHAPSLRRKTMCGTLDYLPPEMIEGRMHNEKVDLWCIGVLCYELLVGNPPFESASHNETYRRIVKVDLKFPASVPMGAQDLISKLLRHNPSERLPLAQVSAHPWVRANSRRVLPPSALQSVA

What is called IC50 is the concentration that inhibits the measured activity by half. On to `COc1cc(O)c2c(c1)-c1cc(O)c(O)cc1COC2=O` [Alterlactone], for which the IC50 in assay [1], in [2], in [3], in [4], in assay [5] and in assay [6] was more than 34.6 µM each time. Further, the IC50 in assay [7], in assay [8], in assay [9] and in assay [10] was more than 34.6 µM throughout.
Consider `COc1cc(O)c2c(c1)C1(OC2=O)C(=O)C(=O)CC1C` (stereo not given) [TALAROFLAVONE], for which the IC50 in assay [1], in [2], in [3], in assay [4], in assay [5] and in [6] was more than 36.2 µM in each case. The IC50 in assay [7], in assay [8], in assay [9] and in assay [10] was more than 36.2 µM each time.

(Values after BindingDB's records for doi:10.1021/np070447m (2008).)
